≈ marks a conversion by molar mass, not a printed value.
Columns and labels:
Assay type in all cases: functional
Klebsiella pneumoniae [1] = assay: Antibacterial activity against Klebsiella pneumoniae clinical isolate after 24 hrs by broth micro dilution method
Escherichia coli [2] = assay: Antibacterial activity against Escherichia coli ATCC 25922 after 24 hrs by broth micro dilution method; settings: ATCC 25922, 24 h
Summary of the method: (§1)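 MIC by broth microdilution; growth read visually and spectrophotometrically. MIC taken as the lowest concentration giving complete inhibition of bacterial growth.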

Candida albicans [3] = assay: Antifungal activity against Candida albicans after 20 hrs by agar dilution method
Summary of the method: (§2)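 Clinical Candida isolates purified and subcultured on SC, SCC and PDA media before testing. Compounds were dissolved in DMSO as a stock, then diluted into solid PDA medium to final concentrations of 0.0312 to 256.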

Klebsiella pneumoniae [4] = assay: Antibacterial activity against Klebsiella pneumoniae clinical isolate after 24 hrs by disc diffusion method
Candida tropicalis [5] = assay: Antifungal activity against Candida tropicalis clinical isolate after 20 hrs by agar dilution method
Candida parapsilosis [6] = assay: Antifungal activity against Candida parapsilosis clinical isolate after 20 hrs by agar dilution method; settings: Lodderomyces parapsilosis
Streptococcus pyogenes [7] = assay: Antibacterial activity against Streptococcus pyogenes clinical isolate after 24 hrs by broth micro dilution method
Pichia kudriavzevii [8] = assay: Fungicidal activity against Candida krusei by micro dilution method
Pseudomonas aeruginosa [9] = assay: Bactericidal activity against Pseudomonas aeruginosa ATCC 27853 after 18 to 24 hrs; settings: read-out: MBC99.9
Summary of the method: (§3)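 MBC taken as the lowest concentration that killed the bacteria completely.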

Candida parapsilosis [10] = assay: Fungicidal activity against Candida parapsilosis by micro dilution method; settings: Lodderomyces parapsilosis
Candida tropicalis [11] = assay: Antifungal activity against fluconazole, itraconazole-resistant Candida tropicalis clinical isolate after 20 hrs by agar dilution method; summary of the method: as §2
Staphylococcus aureus [12] = assay: Antibacterial activity against Staphylococcus aureus after 24 hrs by disc diffusion method
Summary of the method: (§4)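 Disk diffusion on agar; activity measured as the halo zone of inhibition around the disk.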

Pseudomonas aeruginosa [13] = assay: Antibacterial activity against Pseudomonas aeruginosa ATCC 27853 after 24 hrs by broth micro dilution method; settings: ATCC 27853, 24 h; summary of the method: as §1
Candida dubliniensis [14] = assay: Antifungal activity against Candida dubliniensis after 20 hrs by agar dilution method
Escherichia coli [15] = assay: Antibacterial activity against Escherichia coli ATCC 25922 after 24 hrs by disc diffusion method; summary of the method: as §4
Nakaseomyces glabratus [16] = assay: Antifungal activity against Candida glabrata after 20 hrs by agar dilution method
Candida tropicalis [17] = assay: Antifungal activity against Candida tropicalis after 20 hrs by agar dilution method
Candida dubliniensis [18] = assay: Fungicidal activity against Candida dubliniensis by micro dilution method
Candida tropicalis [19] = assay: Fungicidal activity against Candida tropicalis clinical isolate by micro dilution method
Streptococcus pyogenes [20] = assay: Antibacterial activity against Streptococcus pyogenes clinical isolate after 24 hrs by disc diffusion method
Streptococcus pyogenes [21] = assay: Bactericidal activity against Streptococcus pyogenes clinical isolate after 18 to 24 hrs; settings: read-out: MBC99.9
Candida albicans [22] = assay: Fungicidal activity against Candida albicans clinical isolate by micro dilution method
Staphylococcus aureus [23] = assay: Bactericidal activity against Staphylococcus aureus after 18 to 24 hrs; settings: read-out: MBC99.9; summary of the method: as §3
Candida tropicalis [24] = assay: Fungicidal activity against Candida tropicalis by micro dilution method
Candida parapsilosis [25] = assay: Antifungal activity against Candida parapsilosis after 20 hrs by agar dilution method; settings: Lodderomyces parapsilosis
Staphylococcus aureus [26] = assay: Antibacterial activity against Staphylococcus aureus after 24 hrs by broth micro dilution method; summary of the method: as §1
Nakaseomyces glabratus [27] = assay: Fungicidal activity against Candida glabrata by micro dilution method
Candida parapsilosis [28] = assay: Fungicidal activity against Candida parapsilosis clinical isolate by micro dilution method; settings: Lodderomyces parapsilosis
Candida albicans [29] = assay: Fungicidal activity against Candida albicans by micro dilution method
Pichia kudriavzevii [30] = assay: Antifungal activity against Candida krusei after 20 hrs by agar dilution method
Candida albicans [31] = assay: Antifungal activity against Candida albicans clinical isolate after 20 hrs by agar dilution method
Pseudomonas aeruginosa [32] = assay: Antibacterial activity against Pseudomonas aeruginosa ATCC 27853 after 24 hrs by disc diffusion method; summary of the method: as §4
Candida albicans [33] = assay: Antifungal activity against fluconazole, itraconazole-resistant Candida albicans clinical isolate after 20 hrs by agar dilution method; summary of the method: as §2
Klebsiella pneumoniae [34] = assay: Bactericidal activity against Klebsiella pneumoniae clinical isolate after 18 to 24 hrs; settings: read-out: MBC99.9
Escherichia coli [35] = assay: Bactericidal activity against Escherichia coli ATCC 25922 after 18 to 24 hrs; settings: read-out: MBC99.9; summary of the method: as §3
Candida tropicalis [36] = assay: Fungicidal activity against fluconazole, itraconazole-resistant Candida tropicalis clinical isolate by micro dilution method

SMILES	MIC (Klebsiella pneumoniae [1]) [µg/mL]	MIC (Escherichia coli [2]) [µg/mL]	MIC90 (Candida albicans [3]) [µg/mL]	diameter of the inhibition zone (DIZ) (Klebsiella pneumoniae [4]) [mm]	MIC90 (Candida tropicalis [5]) [µg/mL]	MIC90 (Candida parapsilosis [6]) [µg/mL]	MIC (Streptococcus pyogenes [7]) [µg/mL]	MFC (Pichia kudriavzevii [8]) [µg/mL]	MBC (Pseudomonas aeruginosa [9]) [µg/mL]	MFC (Candida parapsilosis [10]) [µg/mL]	diameter of the inhibition zone (DIZ) (Staphylococcus aureus [12]) [mm]	MIC (Pseudomonas aeruginosa [13]) [µg/mL]	MIC90 (Candida dubliniensis [14]) [µg/mL]	diameter of the inhibition zone (DIZ) (Escherichia coli [15]) [mm]	MIC90 (Nakaseomyces glabratus [16]) [µg/mL]	MIC90 (Candida tropicalis [17]) [µg/mL]	MFC (Candida dubliniensis [18]) [µg/mL]	MFC (Candida tropicalis [19]) [µg/mL]	diameter of the inhibition zone (DIZ) (Streptococcus pyogenes [20]) [mm]	diameter of the inhibition zone (DIZ) (Pseudomonas aeruginosa [32]) [mm]	other results
CCCCCCCCC1C(CCC)=NOC1CCCCCCCC(=O)OC (configuration not stated)	25 (≈ 65.5 µM)	25 (≈ 65.5 µM)	128 (≈ 335 µM)	18.5	128 (≈ 335 µM)	128 (≈ 335 µM)	25 (≈ 65.5 µM)	> 256	50 (≈ 131 µM)	> 256	21.6	25 (≈ 65.5 µM)	128 (≈ 335 µM)	26.7	128 (≈ 335 µM)	128 (≈ 335 µM)	> 256	> 256	22.3	31.3	MIC90 (Candida tropicalis [11]): > 256 µg/mL; MBC (Streptococcus pyogenes [21]): 50 µg/mL (≈ 131 µM); MFC (Candida albicans [22]): > 256 µg/mL; MBC (Staphylococcus aureus [23]): 100 µg/mL (≈ 262 µM); MFC (Candida tropicalis [24]): > 256 µg/mL; MIC90 (Candida parapsilosis [25]): > 256 µg/mL; MIC (Staphylococcus aureus [26]): 25 µg/mL (≈ 65.5 µM); MFC (Nakaseomyces glabratus [27]): > 256 µg/mL; MFC (Candida parapsilosis [28]): > 256 µg/mL; MFC (Candida albicans [29]): 256 µg/mL (≈ 671 µM); MIC90 (Pichia kudriavzevii [30]): > 256 µg/mL; MIC90 (Candida albicans [31]): 128 µg/mL (≈ 335 µM); MIC90 (Candida albicans [33]): > 256 µg/mL; MBC (Klebsiella pneumoniae [34]): 100 µg/mL (≈ 262 µM); MBC (Escherichia coli [35]): 50 µg/mL (≈ 131 µM); MFC (Candida tropicalis [36]): 128 µg/mL (≈ 335 µM)
CCCCCC1C(CCC)=NOC1CC[C@H](O)CCCCCCCC(=O)OC (some centres not stated)	25 (≈ 62.9 µM)	25 (≈ 62.9 µM)	128 (≈ 322 µM)	18.9	64 (≈ 161 µM)	128 (≈ 322 µM)	25 (≈ 62.9 µM)	> 256	100 (≈ 252 µM)	> 256	20.8	50 (≈ 126 µM)	128 (≈ 322 µM)	26.5	64 (≈ 161 µM)	128 (≈ 322 µM)	> 256	> 128	22.4	31.8	MIC90 (Candida tropicalis [11]): > 256 µg/mL; MBC (Streptococcus pyogenes [21]): 50 µg/mL (≈ 126 µM); MFC (Candida albicans [22]): 256 µg/mL (≈ 644 µM); MBC (Staphylococcus aureus [23]): 100 µg/mL (≈ 252 µM); MFC (Candida tropicalis [24]): > 256 µg/mL; MIC90 (Candida parapsilosis [25]): 32 µg/mL (≈ 80.5 µM); MIC (Staphylococcus aureus [26]): 25 µg/mL (≈ 62.9 µM); MFC (Nakaseomyces glabratus [27]): 128 µg/mL (≈ 322 µM); MFC (Candida parapsilosis [28]): > 256 µg/mL; MFC (Candida albicans [29]): > 256 µg/mL; MIC90 (Pichia kudriavzevii [30]): 128 µg/mL (≈ 322 µM); MIC90 (Candida albicans [31]): 64 µg/mL (≈ 161 µM); MIC90 (Candida albicans [33]): > 256 µg/mL; MBC (Klebsiella pneumoniae [34]): 100 µg/mL (≈ 252 µM); MBC (Escherichia coli [35]): 100 µg/mL (≈ 252 µM)
O=C(O)c1cn(C2CC2)c2cc(N3CCNCC3)c(F)cc2c1=O [CIPROFLOXACIN]											22			27						32	
CCCc1cc(CCCCCCCCC(=O)O)on1	50 (≈ 187 µM)	50 (≈ 187 µM)	> 256	18.3	128 (≈ 479 µM)	256 (≈ 957 µM)	50 (≈ 187 µM)	> 256	> 100	> 256	19.2	100 (≈ 374 µM)	128 (≈ 479 µM)	25.7	128 (≈ 479 µM)	> 256	256 (≈ 957 µM)	> 256	21.6	31.2	MBC (Streptococcus pyogenes [21]): 100 µg/mL (≈ 374 µM); MFC (Candida albicans [22]): > 256 µg/mL; MBC (Staphylococcus aureus [23]): 100 µg/mL (≈ 374 µM); MFC (Candida tropicalis [24]): > 256 µg/mL; MIC90 (Candida parapsilosis [25]): 128 µg/mL (≈ 479 µM); MIC (Staphylococcus aureus [26]): 50 µg/mL (≈ 187 µM); MFC (Nakaseomyces glabratus [27]): > 256 µg/mL; MFC (Candida parapsilosis [28]): > 256 µg/mL; MFC (Candida albicans [29]): > 256 µg/mL; MIC90 (Pichia kudriavzevii [30]): > 256 µg/mL; MIC90 (Candida albicans [31]): > 256 µg/mL; MBC (Klebsiella pneumoniae [34]): > 100 µg/mL; MBC (Escherichia coli [35]): 100 µg/mL (≈ 374 µM)

From ChEMBL document CHEMBL3091355, “Designing and synthesis of novel antimicrobial heterocyclic analogs of fatty acids” (2013)
